In series [1] the test system is Trypanosoma cruzi. Nature of the series: Effect on glucose metabolism in Trypanosoma cruzi IRHOD/VO/2008/SN3 epimastigotes assessed as excreted succinate level at IC25 level incubated for 96 hrs at 28 degC by [1H]NMR spectroscopy.
A short description of series [2]: Selectivity index, ratio of IC50 for african green monkey Vero cells to IC50 for Trypanosoma cruzi IRHOD/VO/2008/SN3 axenic amastigotes. Type of series: toxicity, cell-based. The conditions noted are these: Vero cells versus Trypanosoma cruzi axenic amastigotes, read-out: Ratio IC50.
The subject of series [3] is Trypanosoma cruzi. The series is described as follows: Antitrypanosomal activity against Trypanosoma cruzi IRHOD/VO/2008/SN3 epimastigotes incubated for 72 hrs. The conditions noted are these: IRHOD/VO/2008/SN3, 72 h.
The nature of series [4]: Selectivity index, ratio of IC50 for african green monkey Vero cells to IC50 for Trypanosoma cruzi IRHOD/VO/2008/SN3 blood trypomastigotes. Type of series: toxicity, cell-based. The conditions noted are these: Vero cells versus Trypanosoma cruzi blood trypomastigotes, read-out: Ratio IC50.
Series [5] has as its system Trypanosoma cruzi. The series is described as follows: Effect on glucose metabolism in Trypanosoma cruzi IRHOD/VO/2008/SN3 epimastigotes assessed as excreted L-lactate level at IC25 level incubated for 96 hrs at 28 degC by [1H]NMR spectroscopy.
Series [6] has as its target Superoxide dismutase [Cu-Zn] (Homo sapiens, UniProt P00441). Nature of the series: Inhibition of SOD1 in human erythrocytes by spectrophotometry. Type of series: cell-based. Summed up:
(§1)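 Enzyme from sonicated parasites in STE buffer, pH 7.8, or human erythrocyte CuZn-SOD. Activity measured as NBT reduction by superoxide (Beyer–Fridovich): methionine, NBT, Triton X-100 and riboflavin, with A560 read before and after 10 min of light. Compounds tested at 1–100 μM. Mean of five; IC50 by linear regression from Kc.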

Series [7] deals with Trypanosoma cruzi. The series is described as follows: Antitrypanosomal activity against Trypanosoma cruzi IRHOD/VO/2008/SN3 metacyclic forms infected in BALB/c mouse model of chronic Chagas disease subjected to 3 cycles of immunosuppression with 50 mg/kg cyclophosphamide monohydrate for 3 consecutive weeks assessed as change in IgG absorbance level at 15 mg/kg/day, ip administered for 5 consecutive days starting on day 7 post infection until day 12 post infection and measured on day 150 post infection by ELISA. The series is classed as functional. Summed up:
(§2)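 Infected, treated mice (ip 5 or 15 mg/kg/day, days 7–12 pi) kept to day 120. Half then given three 4-day cycles of cyclophosphamide at 50 mg/kg with 3-day gaps; the rest left untreated. Serum IgG measured by ELISA on parasite-excreted Fe-SOD antigen: 1:100 serum, anti-IgG peroxidase 1:1000, OPD, A492, in triplicate. Reported as immunosuppressed minus non-immunosuppressed OD.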
In general terms: In an ELISA, binding on a coated surface is turned into a signal by an enzyme label.

For series [8], the system named is Trypanosoma cruzi. Nature of the series: Antitrypanosomal activity against Trypanosoma cruzi IRHOD/VO/2008/SN3 metacyclic forms infected in BALB/c mouse model of acute Chagas disease assessed as reduction parasitemia at 15 mg/kg/day, ip administered for 5 consecutive days starting on day 7 post infection until day 12 post infection and measured on day 40 post infection. The series is classed as functional. Further details: scale not given: the % may be the effect or the level left. The conditions noted are these: route intraperitoneal. Summed up: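 Groups of six female BALB/c mice (6–8 weeks, 25–30 g) inoculated ip with 5 × 10^5 metacyclic trypomastigotes. Dosed ip at 5 or 15 mg/kg/day on days 7–12 pi; untreated infected controls. Mandibular-vein blood (5 μL in 495 μL PBS) counted every 3 days for 40 days in a Neubauer chamber, as parasites/mL.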

Series [9] deals with Trypanosoma cruzi. Nature of the series: Toxicity in Trypanosoma cruzi IRHOD/VO/2008/SN3 metacyclic forms infected BALB/c mouse model of acute Chagas disease assessed as mortality incidence at 5 mg/kg/day, ip administered for 5 consecutive days starting on day 7 post infection until day 12 post infection and measured 40 days post infection. The conditions noted are these: in vivo, 960 h. Further details: route intraperitoneal. The series is classed as organism-based. Summed up: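 Female BALB/c mice (6–8 wk, 25–30 g), six per group, were infected ip with 5 × 10^5 metacyclic trypomastigotes from infected mouse blood. Once infection was confirmed, compound was given ip daily on days 7–12 pi. An infected untreated group served as control. Deaths were recorded during treatment, and parasitemia was counted in mandibular-vein blood every 3 days up to day 40 pi.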

Series [10] concerns Trypanosoma cruzi. The series is described as follows: Inhibition of Trypanosoma cruzi IRHOD/VO/2008/SN3 epimastigotes Iron superoxide dismutase at 50 uM by spectrophotometry. Summed up:
as §1

For series [11], the system named is Trypanosoma cruzi. The series is described as follows: Antitrypanosomal activity against Trypanosoma cruzi IRHOD/VO/2008/SN3 isolated from mouse blood trypomastigotes incubated for 24 hrs. The series is classed as functional, organism-based. As to conditions: IRHOD/VO/2008/SN3, Blood. Summed up:
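Blood from BALB/c mice 7 days post-infection, drawn by cardiac puncture into 3.8% citrate (7:3). Compounds in PBS at 10, 25 and 50 μM final, mixed with infected blood (~1 × 10^6 parasites/mL). Shaken 10 min at room temperature, held 24 h at 4 °C. Parasites counted at 1:100 dilution against a PBS control.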

For series [12], the system named is Trypanosoma cruzi. Nature of the series: Antitrypanosomal activity against Trypanosoma cruzi IRHOD/VO/2008/SN3 intracellular amastigotes infected in african green monkey Vero cells incubated for 72 hrs. The series is classed as functional, organism-based. As to conditions: IRHOD/VO/2008/SN3, Vero. Summed up: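 Vero cells (1 × 10^4/well) grown 2 days on coverslips, then infected with metacyclic forms at 10:1 for 24 h at 37 °C. Extracellular parasites washed off. Compounds at 1–100 μM for 72 h in RPMI with 10% FBS. Amastigotes counted on methanol-fixed, Giemsa-stained slides against untreated cultures. Mean of four determinations; IC50.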

The test system of series [13] is Trypanosoma cruzi. Nature of the series: Antitrypanosomal activity against Trypanosoma cruzi IRHOD/VO/2008/SN3 metacyclic forms infected in BALB/c mouse model of chronic Chagas disease subjected to 3 cycles of immunosuppression with 50 mg/kg cyclophosphamide monohydrate for 3 consecutive weeks assessed as change in IgG absorbance level at 5 mg/kg/day, ip administered for 5 consecutive days starting on day 7 post infection until day 12 post infection and measured on day 150 post infection by ELISA. The series is classed as functional. Summed up: as §2

Series [14] has as its system Trypanosoma cruzi. The series is described as follows: Antitrypanosomal activity against Trypanosoma cruzi IRHOD/VO/2008/SN3 metacyclic forms infected in BALB/c mouse model of chronic Chagas disease subjected to 3 cycles of immunosuppression with 50 mg/kg cyclophosphamide monohydrate for 3 consecutive weeks assessed as parasitemia reactivation level at 5 mg/kg/day, ip administered for 5 consecutive days starting on day 7 post infection until day 12 post infection and measured on day 150 post infection. The series is classed as functional. Summed up:
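Female BALB/c mice (6–8 wk, 25–30 g), six per group, were infected ip with 5 × 10^5 metacyclic trypomastigotes from infected mouse blood and dosed ip daily on days 7–12 pi. From day 120 pi a subgroup got three 4-day cycles of cyclophosphamide 50 mg/kg, 3 days apart. Parasites were counted by Neubauer chamber the day after cycle three in 5 μL mandibular-vein blood (1:100 PBS). Reactivation was scored against the matching non-immunosuppressed group; three experiments.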

In series [15] the test system is Trypanosoma cruzi. Nature of the series: Antitrypanosomal activity against Trypanosoma cruzi IRHOD/VO/2008/SN3 metacyclic forms infected in african green monkey Vero cells assessed as inhibition of infection rate at IC25 level 0.5 to 10 days. Type of series: functional. Summed up: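 Vero cells in RPMI infected with metacyclic forms at 10:1. Compounds added at IC25 immediately after infection for 12 h at 37 °C, 5% CO2, then washed off. Cultures grown 10 days with fresh medium every 48 h. Giemsa slides scored for % infected cells and amastigotes per cell (>100 cells); trypomastigotes in medium counted. Mean of four.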

Active and inactive are the calls of the source. No cut-off for these calls is given here.

Chain of Superoxide dismutase [Cu-Zn] (P00441 whole entry): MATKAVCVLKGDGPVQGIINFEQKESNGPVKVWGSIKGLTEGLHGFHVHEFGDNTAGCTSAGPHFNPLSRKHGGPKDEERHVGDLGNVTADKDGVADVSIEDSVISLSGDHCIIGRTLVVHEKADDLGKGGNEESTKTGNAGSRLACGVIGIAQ

On to `Clc1nnc(NCCCn2ccnc2)c2ccccc12`, for which, in the series on Trypanosoma cruzi [1], the outcome was inactive. Besides, the results for the selectivity ratio in series [2] and in series [4] were 41.2 and 42.8, respectively. Besides, the IC50 (as a rule, the concentration needed to halve the response being measured) was determined as 8.8 µM with Trypanosoma cruzi [3], 83.1 µM in [6], 10.2 µM in the series on Trypanosoma cruzi [11] and 8.9 µM in the series on Trypanosoma cruzi [12]. Besides, the Activity with Trypanosoma cruzi [5] is reported as -38%; with Trypanosoma cruzi [8] it was 61%; in the series on Trypanosoma cruzi [9], “Non-toxic”; in the series with Trypanosoma cruzi [14], 21%. The deltaA came out at 0.0096 in the series on Trypanosoma cruzi [7] and 0.0143 in the series on Trypanosoma cruzi [13]. The inhibition (usually the drop in the measured response relative to a control, in per cent) with Trypanosoma cruzi [10] is 100%. Also, in the series with Trypanosoma cruzi [15], the “inhibition (INH)” value is on record as 80.3%.

On to `Clc1nnc(NCCc2c[nH]cn2)c2ccccc12`, for which the result in the series with Trypanosoma cruzi [1] was inactive. Also, the values for the selectivity ratio in [2] and in series [4] were 42.3 and 46.5, respectively. Besides, the IC50 with Trypanosoma cruzi [3] is 8.7 µM; in series [6] it was 71.5 µM; with Trypanosoma cruzi [11], 9.2 µM; with Trypanosoma cruzi [12] it was 9.4 µM. In addition, the Activity in the series on Trypanosoma cruzi [5] was -33%; in the series with Trypanosoma cruzi [8] it was 74%; in the series on Trypanosoma cruzi [9] it was “Non-toxic”; in the series on Trypanosoma cruzi [14], 9%. For the same molecule, the deltaA with Trypanosoma cruzi [7] is 0.0067; in the series with Trypanosoma cruzi [13], 0.0103. The inhibition with Trypanosoma cruzi [10] stood at 100%. Further, the inhibition (INH) in the series on Trypanosoma cruzi [15] stood at 83.9%.

For the origin of these results see ChEMBL document CHEMBL2176896, “Phthalazine derivatives containing imidazole rings behave as Fe-SOD inhibitors and show remarkable anti-T. cruzi activity in immunodeficient-mouse mode of infection” (J Med Chem, 2012).
